Laboratory results taken from ChEMBL document CHEMBL1157378, “Role for cell density in antifungal drug resistance in Candida albicans biofilms” (2007).
In brackets after ≈: the same amount, converted by molar mass.

Tests used:
Assay type in all cases: functional
Candida albicans [1] = test: Antimicrobial activity against Cdr1, Cdr2 and Mdr1 deficient Candida albicans DSY1050 at planktonic cell density of 10^8 cells/ml after 48 hrs by XTT assay; details: DSY1050, 48 h
In short: (§1)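 YNB-grown yeast (50 mM glucose, room temperature, shaken, to ~2 x 10^8 cells/ml) washed into MOPS-buffered RPMI 1640 with L-glutamine and set to the stated density. Exposed to twofold serial drug dilutions (1,024 to 0.0313 µg/ml) at 37°C, 48 h (caspofungin 24 h), with drug-free controls. Read-out: XTT (0.5 g/liter) plus 1 µM menadione, formazan at 490 nm.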

Candida albicans [2] = test: Antimicrobial activity against Chk1 deficient Candida albicans CHK21 at planktonic cell density of 10^3 cells/ml after 48 hrs by XTT assay; details: CHK21, 48 h; in short: as §1
Candida albicans [3] = test: Antimicrobial activity against Candida albicans GDH2346 at planktonic cell density of 10^8 cells/ml after 48 hrs by XTT assay; details: GDH2346, 48 h; in short: as §1
Candida albicans [4] = test: Antimicrobial activity against Cdr1, Cdr2 and Mdr1 deficient Candida albicans DSY1050 at planktonic cell density of 10^3 cells/ml after 48 hrs by XTT assay; details: DSY1050, 48 h; in short: as §1
Candida albicans [5] = test: Antimicrobial activity against Candida albicans SC5314 dissociated biofilms at cell density of 10^3 cells/ml after 48 hrs by XTT assay; details: SC5314, 48 h
In short: (§2)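 Polystyrene-well biofilms (48 h, 37°C) washed, then broken up in 100 µl RPMI by scraping and aspiration. Cells used undiluted (about 2 x 10^8 cells/ml equivalent) or adjusted by A600 against a hemacytometer-calibrated yeast standard curve. Drug exposure at 37°C for 48 h (caspofungin 24 h), then XTT/menadione read at 490 nm.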

Candida albicans [6] = test: Antimicrobial activity against Candida albicans FH1 intact biofilms after 48 hrs by XTT assay; details: FH1, 48 h
In short: (§3)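 Biofilm seeded at 1 x 10^6 cells/ml in RPMI in polystyrene microtiter wells and grown 48 h at 37°C in a moist chamber. Washed once and drug added to the same well (twofold dilutions, 1,024 to 0.0313 µg/ml) for 48 h at 37°C (caspofungin 24 h). Read-out: XTT/menadione reduction at 490 nm.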

Candida albicans [7] = test: Antimicrobial activity against Candida albicans FH1 dissociated biofilms at cell density of 10^3 cells/ml after 48 hrs by XTT assay; details: FH1, 48 h; in short: as §2
Candida albicans [8] = test: Antimicrobial activity against Cdr1, Cdr2 and Mdr1 deficient Candida albicans DSY1050 dissociated biofilms at cell density of 10^8 cells/ml after 48 hrs by XTT assay; details: DSY1050, 48 h; in short: as §2
Candida albicans [9] = test: Antimicrobial activity against Chk1 deficient Candida albicans CHK21 at planktonic cell density of 10^8 cells/ml after 48 hrs by XTT assay; details: CHK21, 48 h; in short: as §1
Candida albicans [10] = test: Antimicrobial activity against fluconazole-resistant Candida albicans FH5 dissociated biofilms at cell density of 10^8 cells/ml after 48 hrs by XTT assay; details: FH5, 48 h; in short: as §2
Candida albicans [11] = test: Antimicrobial activity against fluconazole-resistant Candida albicans FH5 at planktonic cell density of 10^3 cells/ml after 48 hrs by XTT assay; details: FH5, 48 h; in short: as §1
Candida albicans [12] = test: Antimicrobial activity against Candida albicans GDH2346 at planktonic cell density of 10^3 cells/ml after 48 hrs by XTT assay; details: GDH2346, 48 h; in short: as §1
Candida albicans [13] = test: Antimicrobial activity against Candida albicans SC5314 dissociated biofilms at cell density of 10^8 cells/ml after 48 hrs by XTT assay; details: SC5314, 48 h; in short: as §2
Candida albicans [14] = test: Antimicrobial activity against Candida albicans FH1 at planktonic cell density of 10^3 cells/ml after 48 hrs by XTT assay; details: FH1, 48 h; in short: as §1
Candida albicans [15] = test: Antimicrobial activity against fluconazole-resistant Candida albicans FH5 at planktonic cell density of 10^8 cells/ml after 48 hrs by XTT assay; details: FH5, 48 h; in short: as §1
Candida albicans [16] = test: Antimicrobial activity against Chk1 deficient Candida albicans CHK21 dissociated biofilms at cell density of 10^3 cells/ml after 48 hrs by XTT assay; details: CHK21, 48 h; in short: as §2
Candida albicans [17] = test: Antimicrobial activity against Candida albicans GDH2346 dissociated biofilms at cell density of 10^8 cells/ml after 48 hrs by XTT assay; details: GDH2346, 48 h; in short: as §2
Candida albicans [18] = test: Antimicrobial activity against Cdr1, Cdr2 and Mdr1 deficient Candida albicans DSY1050 dissociated biofilms at cell density of 10^3 cells/ml after 48 hrs by XTT assay; details: DSY1050, 48 h; in short: as §2
Candida albicans [19] = test: Antimicrobial activity against Chk1 deficient Candida albicans CHK21 intact biofilms after 48 hrs by XTT assay; details: CHK21, 48 h; in short: as §3
Candida albicans [20] = test: Antimicrobial activity against Candida albicans FH1 dissociated biofilms at cell density of 10^8 cells/ml after 48 hrs by XTT assay; details: FH1, 48 h; in short: as §2
Candida albicans [21] = test: Antimicrobial activity against Candida albicans SC5314 at planktonic cell density of 10^8 cells/ml after 48 hrs by XTT assay; details: SC5314, 48 h; in short: as §1
Candida albicans [22] = test: Antimicrobial activity against Candida albicans SC5314 biofilms after 24 hrs by XTT assay; details: SC5314, 24 h
In short: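 Intact biofilms formed from 1 x 10^6 cells/ml in RPMI in polystyrene microtiter wells, 48 h at 37°C in a moist chamber, then washed once and covered with 100 µl RPMI. A twofold drug series was added in the same well for 24 h at 37°C. Metabolic activity was read by XTT (0.5 g/liter, 1 µM menadione, up to 2 h) at 490 nm.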

Candida albicans [23] = test: Antimicrobial activity against fluconazole-resistant Candida albicans FH5 dissociated biofilms at cell density of 10^3 cells/ml after 48 hrs by XTT assay; details: FH5, 48 h; in short: as §2
Candida albicans [24] = test: Antimicrobial activity against Candida albicans assessed as cell viability at cell density of 2 x 10^4 cells/ml preincubated for 1 hr
Candida albicans [25] = test: Antimicrobial activity against Cdr1, Cdr2 and Mdr1 deficient Candida albicans DSY1050 intact biofilms after 48 hrs by XTT assay; details: DSY1050, 48 h; in short: as §3
Candida albicans [26] = test: Antimicrobial activity against Chk1 deficient Candida albicans CHK21 dissociated biofilms at cell density of 10^8 cells/ml after 48 hrs by XTT assay; details: CHK21, 48 h; in short: as §2
Candida albicans [27] = test: Antimicrobial activity against Candida albicans SC5314 intact biofilms after 48 hrs by XTT assay; details: SC5314, 48 h; in short: as §3
Candida albicans [28] = test: Antimicrobial activity against fluconazole-resistant Candida albicans FH5 intact biofilms after 48 hrs by XTT assay; details: FH5, 48 h; in short: as §3
Candida albicans [29] = test: Antimicrobial activity against Candida albicans SC5314 biofilms upto 12 hrs by XTT assay; details: SC5314, 12 h
In short: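 SC5314 biofilm development followed over 72 h in polystyrene wells. At intervals the developing biofilm was exposed to fluconazole or amphotericin B, and metabolic activity was read by XTT/menadione reduction at 490 nm.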

Candida albicans [30] = test: Antimicrobial activity against Candida albicans SC5314 at planktonic cell density of 10^3 cells/ml after 48 hrs by XTT assay; details: SC5314, 48 h; in short: as §1
Candida albicans [31] = test: Antimicrobial activity against Candida albicans FH1 at planktonic cell density of 10^8 cells/ml after 48 hrs by XTT assay; details: FH1, 48 h; in short: as §1
Candida albicans [32] = test: Antimicrobial activity against Candida albicans GDH2346 dissociated biofilms at cell density of 10^3 cells/ml after 48 hrs by XTT assay; details: GDH2346, 48 h; in short: as §2
Candida albicans [33] = test: Antimicrobial activity against Candida albicans GDH2346 intact biofilms after 48 hrs by XTT assay; details: GDH2346, 48 h; in short: as §3

C[C@@H]1[C@H](O)[C@@H](C)/C=C/C=C/C=C/C=C/C=C/C=C/C=C/[C@H](O[C@@H]2O[C@H](C)[C@@H](O)[C@H](N)[C@@H]2O)C[C@@H]2O[C@](O)(C[C@@H](O)C[C@@H](O)[C@H](O)CC[C@@H](O)C[C@@H](O)CC(=O)O[C@H]1C)C[C@H](O)[C@H]2C(=O)O [AMPHOTERICIN B]
MIC80 (Candida albicans [1]): > 32 µg/mL | MIC80 (Candida albicans [2]): 0.125 µg/mL (≈ 0.135 µM) | MIC80 (Candida albicans [3]): > 32 µg/mL | MIC80 (Candida albicans [4]): 0.25 µg/mL (≈ 0.271 µM) | MIC80 (Candida albicans [5]): 0.5 µg/mL (≈ 0.541 µM) | MIC80 (Candida albicans [6]): > 32 µg/mL | MIC80 (Candida albicans [7]): 0.125 µg/mL (≈ 0.135 µM) | MIC80 (Candida albicans [8]): > 32 µg/mL | MIC80 (Candida albicans [9]): > 32 µg/mL | MIC80 (Candida albicans [10]): > 32 µg/mL | MIC80 (Candida albicans [11]): 0.25 µg/mL (≈ 0.271 µM) | MIC80 (Candida albicans [12]): 0.125 µg/mL (≈ 0.135 µM) | MIC80 (Candida albicans [13]): > 32 µg/mL | MIC80 (Candida albicans [14]): 0.125 µg/mL (≈ 0.135 µM) | MIC80 (Candida albicans [15]): > 32 µg/mL | MIC80 (Candida albicans [16]): 0.25 µg/mL (≈ 0.271 µM) | MIC80 (Candida albicans [17]): > 32 µg/mL | MIC80 (Candida albicans [18]): 0.25 µg/mL (≈ 0.271 µM) | MIC80 (Candida albicans [19]): > 32 µg/mL | MIC80 (Candida albicans [20]): > 32 µg/mL | MIC80 (Candida albicans [21]): > 32 µg/mL | MIC80 (Candida albicans [22]): > 8 µg/mL | MIC80 (Candida albicans [23]): 0.25 µg/mL (≈ 0.271 µM) | Activity (Candida albicans [24]): 80% | MIC80 (Candida albicans [25]): > 32 µg/mL | MIC80 (Candida albicans [26]): > 32 µg/mL | MIC80 (Candida albicans [27]): > 32 µg/mL | MIC80 (Candida albicans [28]): > 32 µg/mL | MIC80 (Candida albicans [29]): 0.125 µg/mL (≈ 0.135 µM) | MIC80 (Candida albicans [30]): 0.125 µg/mL (≈ 0.135 µM) | MIC80 (Candida albicans [31]): > 32 µg/mL | MIC80 (Candida albicans [32]): 0.5 µg/mL (≈ 0.541 µM) | MIC80 (Candida albicans [33]): 32 µg/mL (≈ 34.6 µM)
